Compound activity deposited in PubChem by several laboratories.
Sampled rows, rich in hits. Any-hit rate of the full collection: about 1.5%.
SENP1 FRET inh: SENP1 (human) catalytic domain inhibition | inhibition, % at 10 µM | recombinant SENP1 catalytic domain, CyPet-SUMO1-YPet FRET cleavage | 360,000 tested, 0.21% active;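 active means inhibition at least 30% at 10 µM, raw YFP signal under a set limit, fluorescence ratio 0.5 to 1.5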;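 further: 0% = enzyme with DMSO and 100% = no enzyme wells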
Target sequence (Q9P0U3 419-644 limits assumed): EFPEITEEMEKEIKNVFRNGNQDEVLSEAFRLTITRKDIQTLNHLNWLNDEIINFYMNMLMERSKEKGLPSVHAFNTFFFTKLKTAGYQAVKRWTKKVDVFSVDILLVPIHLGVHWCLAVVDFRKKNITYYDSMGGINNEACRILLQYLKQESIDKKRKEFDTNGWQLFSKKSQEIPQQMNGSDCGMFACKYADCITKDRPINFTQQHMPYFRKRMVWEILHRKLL
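System: Recombinant human SENP1 catalytic domain, His6-tagged | Incubation: Enzyme reaction for 50 min at room temperature, dark | Medium: Tris pH 8 with BME, BSA, NP40 and catalase | Also added: 25 nM SUMO1 FRET substrate | Compound: 10 µM single point, 0.5% DMSO | Measured by: FRET fluorescence in CFP and YFP emission channels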
Myeloid diff 2: compounds promoting myeloid differentiation; ER-HoxA9 myeloid progenitors, lysozyme-GFP differentiation, flow cytometry; calls only at 10 µM; 360,000 tested, 1% active; AID 624256;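 active means normalized GFP-positive differentiation at or above the plate's own cutoff, the solvent-only control mean plus 3 SD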;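 further: cells exposed to compound for four days before flow analysis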
VLA-4 inh: inhibition in a human VLA-4 binding assay; 330,000 tested, 0.2% active; AID 2557; inhibition, % (about 7 µM as worked out from the volumes in the protocol); P13612; VLA-4 expressing cells, ligand binding flow cytometry; in the data active means inhibition above about 50%
Platelet DG rel: platelet dense granule release activity. inhibition, %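 (compounds screened at 7.5 µM in platelet-rich plasma)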. AID 1663. 300,000 tested, 0.22% active. human platelet-rich plasma, SFLLRN dense granule ATP release, luminescence;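 active means mean replicate score, as percent of positive control, at or above 50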
The depositor's hits bear a star.

`O=C(NCc1ccccc1Br)c1cccs1` gave SENP1 FRET inh -1 and Myeloid diff 2 active.
`O=C(/C=C/c1cccc([N+](=O)[O-])c1)c1ccc([N+](=O)[O-])o1` gave SENP1 FRET inh 3, Myeloid diff 2 active, VLA-4 inh 16 and Platelet DG rel 5.
CC(=O)c1ccc(NC(=O)c2ccn[nH]2)cc1 was read as SENP1 FRET inh -1, Myeloid diff 2 inactive, VLA-4 inh 5 and Platelet DG rel 50*.
For CCN1CC=C2C(C#N)=C(N)C(C#N)(C#N)C(c3cc(Cl)ccc3Cl)C2C1 (stereo not given) the results were SENP1 FRET inh -21, Myeloid diff 2 active, VLA-4 inh -37 and Platelet DG rel 2.
CCOc1ccc(NS(=O)(=O)c2ccc(C(=O)N3CCC3)cc2)cc1 was read as SENP1 FRET inh 0, Myeloid diff 2 inactive, VLA-4 inh 4 and Platelet DG rel -4.
For Cc1ccccc1N(C(=O)c1csnn1)C(C(=O)NC1CCCCC1)c1ccncc1 (stereo not given) the results were SENP1 FRET inh 1, Myeloid diff 2 active, VLA-4 inh -2 and Platelet DG rel 0.
Screening CCCOc1ccc(CNC(=O)c2ccc3c(c2)N(CC)CCS3)cc1 returned SENP1 FRET inh -4, Myeloid diff 2 active, VLA-4 inh -7 and Platelet DG rel 96*.
O=C(NNC(=O)c1ccc(-n2cncn2)c([N+](=O)[O-])c1)c1ccc(Cl)cc1 was read as SENP1 FRET inh 2, Myeloid diff 2 inactive, VLA-4 inh 0 and Platelet DG rel -8.
Screening CN(C(=O)c1cccc(NC(=O)c2cccs2)c1)c1ccccc1 returned SENP1 FRET inh 1, Myeloid diff 2 inactive, VLA-4 inh -3 and Platelet DG rel -15.
`CN(C)CCCNC(=O)/C(=C\c1ccc(-c2ccc(Br)cc2)o1)NC(=O)c1ccccc1` gave SENP1 FRET inh -3, Myeloid diff 2 active, VLA-4 inh 2 and Platelet DG rel 7.
Screening CC[n+]1c(/C=C/Nc2ccccc2)oc2ccc(OC)cc21 returned SENP1 FRET inh -62, Myeloid diff 2 active, VLA-4 inh inactive and Platelet DG rel 11.
Screening CCN1/C(=C2\SC(=S)N(Cc3ccccc3)C2=O)Sc2ccccc21 returned SENP1 FRET inh -22, Myeloid diff 2 inactive, VLA-4 inh 1 and Platelet DG rel -1.
O=C(O)C1CSC(c2ccncc2)N1 (stereo not given) was read as SENP1 FRET inh 65*, Myeloid diff 2 inactive, VLA-4 inh 8 and Platelet DG rel -1.
For CC(=O)Nc1sc2c(c1C#N)CC(C)(C)NC2(C)C the results were SENP1 FRET inh 1, Myeloid diff 2 active, VLA-4 inh -10 and Platelet DG rel 0.
`CCN=c1scc(-c2ccccc2)n1/N=C/c1ccccn1` gave SENP1 FRET inh -31, Myeloid diff 2 active, VLA-4 inh 0 and Platelet DG rel 5.
COc1cccc(Cn2c(NCc3cccnc3)nc3c2c(=O)n(C)c(=O)n3C)c1 was read as SENP1 FRET inh 3, Myeloid diff 2 active, VLA-4 inh 13 and Platelet DG rel 17.
`COc1[nH]c(/N=C/c2ccccc2)c(C#N)c1C#N` gave SENP1 FRET inh 70*, Myeloid diff 2 inactive, VLA-4 inh -21 and Platelet DG rel -4.
Screening O=C(CNC(=O)c1ccco1)OCC(=O)c1ccc(Cl)cc1 returned SENP1 FRET inh -1, Myeloid diff 2 inactive, VLA-4 inh 13 and Platelet DG rel -4.
`N#C/C(=C\c1ccc(O)c([N+](=O)[O-])c1)c1nc2ccccc2s1` gave SENP1 FRET inh 32*, Myeloid diff 2 inactive and Platelet DG rel 8.
Screening CCC(C)[C@H](NC(=O)NC1CCCc2ccccc21)C(=O)O (stereo not given in full) returned SENP1 FRET inh 4, Myeloid diff 2 active, VLA-4 inh -3 and Platelet DG rel -2.
Screening Cn1cccc1CC(=O)N/N=C/c1ccc(Cl)c([N+](=O)[O-])c1 returned SENP1 FRET inh 2, Myeloid diff 2 inactive, VLA-4 inh -1 and Platelet DG rel -3.
Screening CC(OC(=O)c1nsc(Cl)c1Cl)C(=O)NCCc1ccccc1 (stereo not given) returned SENP1 FRET inh 2, Myeloid diff 2 inactive, VLA-4 inh -2 and Platelet DG rel -16.
Screening C=CCN=c1scc(-c2ccc(F)cc2)n1/N=C/c1ccccn1 returned SENP1 FRET inh -39, Myeloid diff 2 inactive, VLA-4 inh 6 and Platelet DG rel -2.
For CC(C)=CCC/C(C)=C/CNC(=O)C[C@H]1C[C@H](C(=O)N2CCCCC2)[C@@]2(CCc3ccccc3)c3[nH]c4cc(CCC(=O)N(C)C)ccc4c3CCN2C1=O the results were SENP1 FRET inh -1 and Myeloid diff 2 active.
